Experimental data as given in ChEMBL document CHEMBL3593173, “Discovery of novel N-(5-(tert-butyl)isoxazol-3-yl)-N'-phenylurea analogs as potent FLT3 inhibitors and evaluation of their activity against acute myeloid leukemia in vitro and in vivo” (Bioorg Med Chem, 2015).
In brackets after ≈: the same amount, converted by molar mass.

Key:
MV4-11 = assay: Cytotoxicity against human MV4-11 cells incubated for 72 hrs by MTT assay; type: functional, cell-based; conditions: MV4-11, 72 h
Summary of the method: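 Leukemia cells were grown with 10% FBS at 37 °C in 5% CO₂; MV4-11 was kept in IMDM. Cells were seeded at 1–4 × 10⁴ per well, and an equal volume of medium containing increasing inhibitor concentrations was added. MTT was added for 2–4 h, formazan was dissolved in DMSO, and OD was read at 570 nm to derive IC50.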

[1] = Solubility in PBS solution; type: physicochemical
[2] = Solubility in water; type: physicochemical
[3] = Solubility in EtOH solution; type: physicochemical
[4] = Solubility in MeOH solution; type: physicochemical

| Structure (SMILES) | IC50 (MV4-11) [nM] | other results |
| --- | --- | --- |
| C#Cc1ccn2cc(-c3ccc(NC(=O)Nc4cc(C(C)(C)C)on4)cc3)nc2c1 | 3.46 | solubility [1]: 10.2 µg/mL (≈ 0.0255 mM); solubility [2]: 26.7 µg/mL (≈ 0.0668 mM); solubility [3]: 4100 µg/mL (≈ 10.3 mM); solubility [4]: 5840 µg/mL (≈ 14.6 mM) |
| CC(C)(C)c1cc(NC(=O)Nc2ccc(-c3cn4c(n3)sc3cc(OCCN5CCOCC5)ccc34)cc2)no1 [QUIZARTINIB] | 0.68 |  |
| CC(C)(C)c1cc(NC(=O)Nc2ccc(-c3cn4ccc(Cl)cc4n3)cc2)no1 | 5.91 |  |
| CCOc1ccn2cc(-c3ccc(NC(=O)Nc4cc(C(C)(C)C)on4)cc3)nc2c1 | 11.6 |  |
| CC(C)(C)c1cc(NC(=O)Nc2ccc(-c3cn4c(Cl)cccc4n3)cc2)no1 | 56.1 |  |
| CC(C)(C)c1cc(NC(=O)Nc2ccc(-c3cn4cccc(Cl)c4n3)cc2)no1 | 353 |  |
| CC(C)(C)c1cc(NC(=O)Nc2ccc(-c3cn4cc(C5CC5)ccc4n3)cc2)no1 | 15.8 |  |
| CC(C)(C)c1cc(NC(=O)Nc2ccc(-c3cc4ccccc4o3)cc2)no1 | 195 |  |
| CC(=O)Oc1ccn2cc(-c3ccc(NC(=O)Nc4cc(C(C)(C)C)on4)cc3)nc2c1 | 29.4 |  |
| CC(C)(C)c1cc(NC(=O)Nc2ccc(-c3cn4cc(F)ccc4n3)cc2)no1 | 20.9 |  |
| CC(C)(C)c1cc(NC(=O)Nc2ccc(-c3cn4ccc(Br)cc4n3)cc2)no1 | 9.59 |  |
| CC(C)(C)c1cc(NC(=O)Nc2ccc(-c3cn4cc(Br)ccc4n3)cc2)no1 | 44.5 |  |
| CC(C)(C)c1cc(NC(=O)Nc2ccc(-c3nc4ccccc4s3)cc2)no1 | 172 |  |
| CC(C)(C)c1cc(NC(=O)Nc2ccc(-c3cn4cc(I)ccc4n3)cc2)no1 | 98.5 |  |
| Cc1ccn2cc(-c3ccc(NC(=O)Nc4cc(C(C)(C)C)on4)cc3)nc2c1 | 0.79 | solubility [3]: 3340 µg/mL (≈ 8.58 mM); solubility [4]: 6830 µg/mL (≈ 17.5 mM) |
